Experimental data reported in ChEMBL document CHEMBL3421596, “A facile synthesis and microtubule-destabilizing properties of 4-(1H-benzo[d]imidazol-2-yl)-furazan-3-amines” (Eur J Med Chem, 2015).
The source made the active and inactive calls. No cut-off for these calls is given here.

Experiments:
[1] = system: Paracentrotus lividus; assay: Antiproliferative activity in sea urchin embryo assessed as antimitotic activity by measuring cleavage arrest exposed for 8 to 20 mins after fertilization and 45 to 55 mins before first mitotic cycle completion measured 2.5 to […] after fertilization; type: functional
[2] = system: Paracentrotus lividus; assay: Antiproliferative activity in sea urchin embryo assessed as antimitotic activity by measuring cleavage alteration exposed for 8 to 20 mins after fertilization and 45 to 55 mins before first mitotic cycle completion measured 2.5 to […] after fertilization; type: functional
[3] = system: Paracentrotus lividus; assay: Antiproliferative activity in sea urchin embryo assessed as destabilization of microtubule by measuring embryo spinning after 15 mins to 20 hrs; type: functional
[4] = Cytotoxicity against human NCI60 cells; type: functional
[5] = system: Paracentrotus lividus; assay: Antiproliferative activity in sea urchin embryo assessed as destabilization of microtubule by tuberculate eggs after 15 mins to 20 hrs; type: functional, organism-based
[6] = biological target: Tubulin (Bos taurus, UniProt Q6B856+Q862L2+Q862F3); assay: Inhibition of bovine tubulin polymerization by turbidity assay; type: protein assay
[7] = Cytotoxicity against human NCI-ADR-RES cells; type: functional
[8] = Cytotoxicity against human OVCAR8 cells; type: functional
[9] = system: SF-539; assay: Cytotoxicity against human SF539 cells; type: functional
[10] = system: RXF 393; assay: Cytotoxicity against human RXF393 cells; type: functional
[11] = system: MDA-MB-435; assay: Cytotoxicity against human MDA-MB-435 cells; type: functional
[12] = Cytotoxicity against human OVCAR3 cells; type: functional
[13] = system: HT-29; assay: Cytotoxicity against human HT-29 cells; type: functional
[14] = system: NCI-H460; assay: Cytotoxicity against human NCI-H460 cells; type: functional
[15] = Cytotoxicity against human PC3 cells; type: functional; settings: PC-3
[16] = system: SF-268; assay: Cytotoxicity against human SF268 cells; type: functional
[17] = system: 786-0; assay: Cytotoxicity against human 786-0 cells; type: functional
[18] = system: NCI-H226; assay: Cytotoxicity against human NCI-H226 cells; type: functional
[19] = system: SNB-19; assay: Cytotoxicity against human SNB19 cells; type: functional
[20] = system: SK-MEL-28; assay: Cytotoxicity against human SK-MEL-28 cells; type: functional
[21] = system: T47D; assay: Cytotoxicity against human T47D cells; type: functional
[22] = system: HCC 2998; assay: Cytotoxicity against human HCC2998 cells; type: functional
[23] = system: U-251; assay: Cytotoxicity against human U251 cells; type: functional
[24] = system: A549; assay: Cytotoxicity against human A549 cells; type: functional
[25] = system: ACHN; assay: Cytotoxicity against human ACHN cells; type: functional
[26] = system: NCI-H322M; assay: Cytotoxicity against human NCI-H322M cells; type: functional
[27] = system: COLO 205; assay: Cytotoxicity against human COLO205 cells; type: functional
[28] = system: SW-620; assay: Cytotoxicity against human SW620 cells; type: functional
[29] = Cytotoxicity against human OVCAR5 cells; type: functional; settings: OVCAR-5
[30] = system: SR; assay: Cytotoxicity against human SR cells; type: functional
[31] = system: DU-145; assay: Cytotoxicity against human DU145 cells; type: functional
[32] = system: MDA-MB-468; assay: Cytotoxicity against human MDA-MB-468 cells; type: functional
[33] = Cytotoxicity against human SKOV3 cells; type: functional; settings: SK-OV-3
[34] = Cytotoxicity against human UO31 cells; type: functional; settings: UO-31
[35] = system: K562; assay: Cytotoxicity against human K562 cells; type: functional
[36] = system: M14; assay: Cytotoxicity against human M14 cells; type: functional
[37] = system: HOP-62; assay: Cytotoxicity against human HOP62 cells; type: functional
[38] = system: MOLT-4; assay: Cytotoxicity against human MOLT4 cells; type: functional
[39] = Cytotoxicity against human OVCAR4 cells; type: functional; settings: OVCAR-4
[40] = system: KM12; assay: Cytotoxicity against human KM12 cells; type: functional
[41] = system: NCI-H23; assay: Cytotoxicity against human NCI-H23 cells; type: functional
[42] = system: HL-60(TB); assay: Cytotoxicity against human HL-60(TB) cells; type: functional
[43] = system: MDA-MB-231; assay: Cytotoxicity against human MDA-MB-231 cells; type: functional
[44] = Cytotoxicity against human UACC62 cells; type: functional; settings: UACC-62
[45] = Cytotoxicity against human HCT15 cells; type: functional; settings: HCT-15
[46] = system: NCI-H522; assay: Cytotoxicity against human NCI-H522 cells; type: functional
[47] = system: RPMI-8226; assay: Cytotoxicity against human RPMI8226 cells; type: functional
[48] = Cytotoxicity against human Hs578T cells; type: functional; settings: Hs-578T
[49] = system: SNB-75; assay: Cytotoxicity against human SNB75 cells; type: functional
[50] = system: CCRF-CEM; assay: Cytotoxicity against human CCRF-CEM cells; type: functional
[51] = Cytotoxicity against human HCT116 cells; type: functional; settings: HCT-116
[52] = system: BT-549; assay: Cytotoxicity against human BT549 cells; type: functional
[53] = system: SK-MEL-5; assay: Cytotoxicity against human SK-MEL-5 cells; type: functional
[54] = system: LOX IMVI; assay: Cytotoxicity against human LOXIMVI cells; type: functional
[55] = system: CAKI-1; assay: Cytotoxicity against human Caki1 cells; type: functional
[56] = system: SN12C; assay: Cytotoxicity against human SN12C cells; type: functional
[57] = system: A498; assay: Cytotoxicity against human A498 cells; type: functional
[58] = system: SK-MEL-2; assay: Cytotoxicity against human SK-MEL-2 cells; type: functional
[59] = system: Malme-3M; assay: Cytotoxicity against human MALME-3M cells; type: functional
[60] = system: HOP-92; assay: Cytotoxicity against human HOP92 cells; type: functional
[61] = system: MCF7; assay: Cytotoxicity against human MCF7 cells; type: functional
[62] = Cytotoxicity against human UACC257 cells; type: functional; settings: UACC-257
[63] = system: IGROV-1; assay: Cytotoxicity against human IGROV1 cells; type: functional
[64] = system: TK-10; assay: Cytotoxicity against human TK10 cells; type: functional
[65] = Cytotoxicity against human NCI60 cells assessed as cell growth at 10 uM; type: functional; settings: read-out: Activity
Outline: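 NCI60 panel screened by the NCI Developmental Therapeutics Program at a single 10 µM concentration; mean cell growth percent reported.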

## COc1cccc(Cn2c(-c3nonc3NC(C)=O)nc3ccccc32)c1
[1]
  EC: >4 µM
[2]
  EC: 1 µM
[3]
  EC: >4 µM
[4]
  GI50: 3.98 µM

## N#CCCNc1nonc1-c1nc2ccccc2n1CC(=O)c1ccc(N)cc1 [AVANBULIN]
[4]
  GI50: 0.0065 µM

## COc1cc2c(c(OC)c1OC)-c1ccc(OC)c(=O)cc1[C@@H](NC(C)=O)CC2 [COLCHICINE]
[1]
  EC: 100 µM
[2]
  EC: 50 µM
[3]
  EC: 50 µM
[4]
  GI50: 0.132 µM
[5]
  Activity: Active

## Nc1nonc1-c1nc2ccccc2n1Cc1cccc(F)c1
[1]
  EC: >4 µM
[6]
  IC50: 7.9 µM
[2]
  EC: 0.5 µM
[3]
  EC: >4 µM

## Nc1nonc1-c1nc2ccccc2n1Cc1cccc2ccccc12
[6]
  IC50: 7.03 µM

## Nc1nonc1-c1nc2ccccc2n1Cc1cccc(C(F)(F)F)c1
[6]
  IC50: 13.27 µM

## CC[C@]1(O)C[C@@H]2CN(CCc3c([nH]c4ccccc34)[C@@](C(=O)OC)(c3cc4c(cc3OC)N(C)[C@H]3[C@@](O)(C(=O)OC)[C@H](OC(C)=O)[C@]5(CC)C=CCN6CC[C@]43[C@@H]65)C2)C1 [VINBLASTINE]
[7]
  TGI: 0.79 µM
[7]; read-out: GI50
  GI50: 0.1 µM
[8]; OVCAR-8
  TGI: 0.32 µM
[8]; OVCAR-8, read-out: GI50
  GI50: 0.0016 µM
[8]; OVCAR-8, read-out: LC50 (the source's name)
  CC50: 2 µM
[1]
  EC: 0.2 µM
[9]
  TGI: 0.0025 µM
[9]; read-out: GI50
  GI50: 0.0006 µM
[2]
  EC: 0.1 µM
[3]
  EC: 2 µM
[10]
  TGI: 0.05 µM
[10]; read-out: GI50
  GI50: 0.001 µM
[4]
  GI50: 0.00137 µM
[5]
  Activity: Active
[11]
  TGI: 0.00025 µM
[11]; read-out: GI50
  GI50: 0.00025 µM
[11]; read-out: LC50 (the source's name)
  CC50: 0.001 µM
[12]; OVCAR-3
  TGI: 0.0016 µM
[12]; OVCAR-3, read-out: GI50
  GI50: 0.0003 µM
[12]; OVCAR-3, read-out: LC50 (the source's name)
  CC50: 0.5 µM

## COc1cccc(Cn2c(-c3nonc3N)nc3ccccc32)c1
[13]
  GI50: 0.316 µM
[14]
  GI50: 0.363 µM
[15]
  GI50: 0.447 µM
[16]
  GI50: 0.759 µM
[7]; read-out: pGI50 (converted)
  GI50: 0.316 µM
[17]
  GI50: 0.437 µM
[18]
  GI50: 0.525 µM
[19]
  GI50: 0.741 µM
[20]
  GI50: 0.813 µM
[21]
  GI50: 0.501 µM
[22]
  GI50: 1.17 µM
[8]; OVCAR-8, read-out: pGI50 (converted)
  GI50: 0.525 µM
[23]
  GI50: 0.437 µM
[1]
  EC: 2 µM
[24]
  GI50: 0.617 µM
[25]
  GI50: 0.55 µM
[26]
  GI50: 0.871 µM
[27]
  GI50: 0.372 µM
[28]
  GI50: 0.363 µM
[29]
  GI50: 0.55 µM
[30]
  GI50: 0.263 µM
[31]
  GI50: 0.603 µM
[32]
  GI50: 0.24 µM
[9]; read-out: pGI50 (converted)
  GI50: 0.214 µM
[2]
  EC: 0.2 µM
[3]
  EC: >5 µM
[33]
  GI50: 0.437 µM
[34]
  GI50: 0.589 µM
[35]
  GI50: 0.347 µM
[36]
  GI50: 0.275 µM
[37]
  GI50: 0.468 µM
[38]
  GI50: 0.724 µM
[39]
  GI50: 8.71 µM
[40]
  GI50: 0.501 µM
[41]
  GI50: 0.832 µM
[42]
  GI50: 0.263 µM
[43]
  GI50: 0.955 µM
[44]
  GI50: 0.513 µM
[45]
  GI50: 0.38 µM
[46]
  GI50: 0.229 µM
[47]
  GI50: 0.363 µM
[48]
  GI50: 0.339 µM
[49]
  GI50: 0.295 µM
[10]; read-out: pGI50 (converted)
  GI50: 0.275 µM
[50]
  GI50: 0.339 µM
[51]
  GI50: 0.389 µM
[52]
  GI50: 0.363 µM
[53]
  GI50: 0.331 µM
[4]
  GI50: 0.457 µM
[54]
  GI50: 0.537 µM
[55]
  GI50: 0.417 µM
[56]
  GI50: 0.646 µM
[5]
  Activity: Active
[11]; read-out: pGI50 (converted)
  GI50: 0.182 µM
[57]
  GI50: 0.275 µM
[58]
  GI50: 0.288 µM
[59]
  GI50: 0.525 µM
[60]
  GI50: 0.372 µM
[12]; OVCAR-3, read-out: pGI50 (converted)
  GI50: 0.263 µM
[61]
  GI50: 0.398 µM
[62]
  GI50: 0.316 µM
[63]
  GI50: 0.603 µM
[64]
  GI50: 0.724 µM

## Nc1nonc1-c1nc2ccccc2n1CC(=O)Nc1ccc2c(c1)COC2=O
[1]
  EC: 4 µM
[2]
  EC: 2 µM
[3]
  EC: >4 µM
[65]
  growth at 10 µM: 80.8%

## Nc1nonc1-c1nc2ccccc2n1CC(=O)Nc1ccccc1Cl
[6]
  IC50: 7.36 µM
